# Hits are enriched below; roughly 1.6% of the tested compounds scored in any of these assays.
# TLR4 MyD88 comp: TLR4-MyD88 interaction inhibition in cells; inhibition, % at 8.4 µM; HeLa CL3-4 TLR4/MyD88 BLA complementation, FRET ratio; 200,000 tested, 0.18% active; O00206+Q99836; in the data active means inhibition above about 25%;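 further: 0% = vehicle and 100% = reference inhibitor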
# Beta2AR agonist: human beta-2 adrenergic receptor agonism by FAP. P07550. Am2.2-beta2AR cells, FAP receptor internalization, flow cytometry. response, % (test concentration not listed). 340,000 tested, 0.43% active. AID 504454;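 active means response above a set limit, near 3 SD of response in nonfluorescent compounds, cut at about 42% in these data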
# NOD2 RIPK2 PPI: inhibitors of human NOD2-RIPK2 interaction | 360,000 tested, 0.38% active | CHO BLA complementation NOD2-RIPK2, CCF4 ratio | inhibition, % at 4.98 µM | O43353; in the data active means inhibition above about 21%;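 further: 0% = vehicle only and 100% = reference blocker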
# ABHD5 PLIN5 PPI: blocks binding of human ABHD5 to perilipin-5 | AID 602281 | Q00G26+Q8WTS1 | inhibition, % at 4 µM | Split G. princeps luciferase complementation, luminescence, 4 h | 360,000 tested, 0.78% active;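 active means inhibition above the mean inhibition across every tested compound plus 3 SD, cut at about 22% in these data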;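 further: 0% = DMSO only wells and the 100% control is not disclosed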
# Dynein cargo inh: dynein cargo transport inhibition | AID 1381 | 220,000 tested, 0.47% active | z-score, hits read low | 3617.4 mouse cells, GR-EGFP nuclear translocation imaging; test concentration mostly 20 µM; stimulated with dexamethasone, 1 µM; hits give low values;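 active means plate z-score of nuclear minus cytoplasmic receptor signal below a set negative limit, without overly bright fluorescence or cell loss, cut at about -3.5 in these data, passing the limit was not always enough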;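 further: z-score of nuclear minus cytoplasmic ring GR-EGFP intensity difference per well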
#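 Medium: Induction medium lacking tetracycline, stripped serum | Probe or stimulus: 1.0 µM final dexamethasone stimulus | Schedule: 48 h induction, then 1 h compound, then 30 min agonist, 37 °C | Signal: Automated 10x imaging of fixed Hoechst-stained cells | Evaluation: Per-cell GR-EGFP intensity, nucleus versus surrounding cytoplasmic ring, well-averaged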
# TLR9-MyD88 inh: blocks human TLR9 binding to MyD88 | 340,000 tested, 0.21% active | CHO BLA complementation TLR9-MyD88, CCF4 FRET ratio | inhibition, % at 4.98 µM;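 active means inhibition above the mean over all tested compounds plus 3 SD, cut at about 21% in these data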;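 further: 0% = DMSO only wells and 100% = clavulanate BLA inhibitor control wells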
# Target sequence (Q99836 whole entry, looked up): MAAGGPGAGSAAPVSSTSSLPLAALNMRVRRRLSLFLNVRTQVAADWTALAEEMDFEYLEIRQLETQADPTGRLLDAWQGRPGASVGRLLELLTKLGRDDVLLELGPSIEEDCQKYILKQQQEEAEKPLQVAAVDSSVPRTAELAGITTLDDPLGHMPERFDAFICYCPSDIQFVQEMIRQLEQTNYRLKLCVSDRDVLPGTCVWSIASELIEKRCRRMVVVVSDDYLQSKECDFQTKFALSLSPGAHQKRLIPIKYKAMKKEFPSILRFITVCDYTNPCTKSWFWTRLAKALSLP
# Target sequence (Q9NR96 whole entry, looked up): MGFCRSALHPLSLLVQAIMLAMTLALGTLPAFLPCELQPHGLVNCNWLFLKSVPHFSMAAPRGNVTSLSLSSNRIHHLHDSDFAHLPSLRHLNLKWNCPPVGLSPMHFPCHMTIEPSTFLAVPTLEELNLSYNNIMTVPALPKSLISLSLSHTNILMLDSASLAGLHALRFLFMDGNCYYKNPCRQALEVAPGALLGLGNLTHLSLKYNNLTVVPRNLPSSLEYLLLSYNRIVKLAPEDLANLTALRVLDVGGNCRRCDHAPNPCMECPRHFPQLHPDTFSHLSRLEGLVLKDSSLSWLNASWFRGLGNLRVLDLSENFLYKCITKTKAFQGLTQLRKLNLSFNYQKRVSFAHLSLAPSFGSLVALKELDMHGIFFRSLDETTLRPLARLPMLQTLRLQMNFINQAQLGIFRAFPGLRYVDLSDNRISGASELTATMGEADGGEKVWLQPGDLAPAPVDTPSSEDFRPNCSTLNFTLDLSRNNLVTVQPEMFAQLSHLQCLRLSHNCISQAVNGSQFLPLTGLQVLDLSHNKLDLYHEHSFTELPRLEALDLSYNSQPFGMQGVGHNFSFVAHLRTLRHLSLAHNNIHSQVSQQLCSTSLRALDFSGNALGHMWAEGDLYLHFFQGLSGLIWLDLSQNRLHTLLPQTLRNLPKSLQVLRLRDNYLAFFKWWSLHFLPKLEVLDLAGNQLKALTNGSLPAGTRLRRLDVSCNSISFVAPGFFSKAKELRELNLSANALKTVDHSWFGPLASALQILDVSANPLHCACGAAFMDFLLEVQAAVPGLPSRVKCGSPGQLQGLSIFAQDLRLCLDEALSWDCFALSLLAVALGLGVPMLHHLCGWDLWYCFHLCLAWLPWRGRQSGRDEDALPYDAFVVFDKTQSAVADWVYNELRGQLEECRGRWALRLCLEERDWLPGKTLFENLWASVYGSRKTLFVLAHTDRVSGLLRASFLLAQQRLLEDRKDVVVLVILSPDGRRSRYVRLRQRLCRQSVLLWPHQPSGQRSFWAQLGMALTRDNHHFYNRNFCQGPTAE
# Dynein confirm: dynein cargo transport inhibition, confirmation; shares compounds with Dynein cargo inh; 1,000 tested, 69% active; 3617.4 GR-EGFP nuclear translocation imaging, dexamethasone-induced; calls only at 20 µM;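 active means inhibition of receptor movement into the nucleus at or above a set limit in both runs, with normal cell brightness and cell count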;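 further: dexamethasone at 1 µM final in well for 30 min; nuclear minus cytoplasmic GR-EGFP mean intensity difference in channel 2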
# Beta2AR ag CP1: agonists of human beta-2 adrenergic receptor; shares compounds with Beta2AR agonist; Am2.2-beta2AR cells, FAP surface receptor, flow cytometry; hits give low values; percent response (surface receptor), % at 10 µM; 1,100 tested, 25% active; AID 540358;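 active means surface receptor percent response at or below 58%, roughly 3 SD from nonfluorescent compounds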
# B2AR FAP counter: fluorescence artifact in beta-2AR agonist FAP counterscreen | shares compounds with Beta2AR agonist | Am2.2 cells, FAP fluorogen flow cytometry; hits give low values | calls only at 10 µM | 1,100 tested, under 10 active;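 active means percent response below a set limit in fluorescence channel 1 and below 50% in channel 8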
# TLR9-MyD88 cf: TLR9-MyD88 interaction inhibition, confirmation | shares compounds with TLR9-MyD88 inh | CHO TLR9/MyD88 BLA complementation, CCF4 FRET ratio | inhibition, % at 4.98 µM | 680 tested, 51% active | AID 540250;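 active means mean inhibition across three repeats above about 21% taken from the earlier screen, limit read from the data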;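 further: blue over green emission ratio reports constitutive TLR9 MyD88 association via BLA complementation; 0% = DMSO vehicle wells and 100% = clavulanate BLA inhibitor wells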
# BLA counter-1: non-selective beta-lactamase inhibitors in TLR9-MyD88 counter-screen | shares compounds with TLR9-MyD88 inh | CHO-BLA cells, CCF4 FRET ratio, BLA reporter | inhibition, % at 4.98 µM | 680 tested, 7% active;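 active means mean inhibition above a 50% cutoff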;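 further: counterscreen of TLR9-MyD88 hits on CMV-driven BLA in CHO-K1 cells; 0% = DMSO alone and 100% = clavulanate blocking BLA; higher means less blue over green ratio so more BLA blockade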
# TLR9 CHO tox: counter-screen for TLR9-MyD88 inhibitors: cytotoxicity in CHO cells; shares compounds with TLR9-MyD88 inh; luminescence; inhibition, % at 4.98 µM; 680 tested, 39% active; in the data active means inhibition above about 11%
# ABHD5-PLIN5 conf: ABHD5-PLIN5 interaction inhibition, confirmed; shares compounds with ABHD5 PLIN5 PPI; biochemical ABHD5-PLIN5 interaction, luminescence; inhibition, % at 4 µM; 2,200 tested, 67% active; in the data active means inhibition above about 23%;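 further: 0% = DMSO vehicle wells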
# HNF4 counter: counter-screen for ABHD5-PLIN5 inhibitors: HNF4 split-luciferase; 2,200 tested, 77% active; AID 651674; shares compounds with ABHD5 PLIN5 PPI; inhibition, % at 4 µM; HNF4 dimerization, luminescence, biochemical;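 active means mean inhibition across replicate wells exceeding the computed hit threshold, cut at about 13% in these data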;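 further: light from luciferase halves that rejoin when HNF4 fusion proteins dimerize; 0% = DMSO only wells and the 100% control is not given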
# NOD2 RIPK2 conf: confirmation of human NOD2-RIPK2 interaction inhibitors. shares compounds with NOD2 RIPK2 PPI. CHO cells, NOD2-RIPK2 BLA complementation, CCF4 FRET. inhibition, % at 4.98 µM. 1,200 tested, 70% active;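 active means mean inhibition across replicates above a set limit taken from the earlier primary screen, cut at about 21% in these data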;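 further: 0% = DMSO-only wells and the high end = clavulanate BLA-blocked wells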
# BLA counter-2: hits BLA reporter in NOD2-RIPK2 inhibitor counterscreen. AID 624371. CHO BLA reporter, CCF4 FRET ratio. shares compounds with NOD2 RIPK2 PPI. 1,200 tested, 57% active. inhibition, % at 4.98 µM;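 active means mean inhibition above the low-control mean inhibition plus three low-control SD, cut at about 11% in these data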;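 further: 0% = DMSO only wells and 100% = clavulanate high control wells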
# * = called active by the depositor; i = inactive; ? = inconclusive; . = no result shown; + = active, no number.
SMILES,TLR4 MyD88 comp,Beta2AR agonist,NOD2 RIPK2 PPI,ABHD5 PLIN5 PPI,Dynein cargo inh,TLR9-MyD88 inh,Dynein confirm,NOD2 RIPK2 conf,BLA counter-2,others
Fc1ccc(Nc2nc(NCc3ccco3)c3ccccc3n2)cc1,.,32.6,-2.8,9.3,1.26,4.6,.,.,.,Beta2AR ag CP1=59.9;B2AR FAP counter=i
O=Cc1[nH]c2ccccc2c1N(C(=O)CCl)c1ccccc1,.,-1.8,-14.5,8.4,-7.61,9.4,+,.,.,
CC(C)CNC(=O)C1(C)CCCN1C(=O)c1ccncc1 (configuration not stated),.,.,-3.8,4.1,.,.,.,.,.,
Cc1cc(S(=O)(=O)N2CCOCC2)ccc1OCC(=O)Nc1ccccc1F,.,11.6,5.0,-5.2,.,7.7,.,.,.,Beta2AR ag CP1=95.3;B2AR FAP counter=i
Cc1ccc(-c2nc3sc(C(N)=O)c(N)c3c3c2CCCC3)cc1,8.5,9.2,1.1,-6.1,0.317,-2.4,.,.,.,
Cc1ccccc1NC(=O)COc1ccc(S(=O)(=O)N2CCCC2)cc1C,.,-1.2,-5.6,0.9,.,0.2,.,.,.,Beta2AR ag CP1=90.5;B2AR FAP counter=i
O=C(NCc1cccnc1)/C(=C\c1ccc(-c2ccc(Cl)c(Cl)c2)o1)S(=O)(=O)c1ccccc1,15.3,95.2*,40.7*,76.6*,-4.21*,8.9,+,41.8*,-1.5,ABHD5-PLIN5 conf=100.8*;HNF4 counter=96.6*
COc1ccc(C(=O)/C=C/C(=O)N(CC(=O)NC2CCCCC2)CC2CCCO2)c(O)c1 (configuration not stated),22.5,112.2*,86.8*,65.8*,-4.74,25.7*,+,92.7*,22.4*,TLR9-MyD88 cf=33.8*;BLA counter-1=20.2;TLR9 CHO tox=97.2*
N#CC(C#N)=Cc1cc2ccccc2nc1N1CCCCC1,3.8,6.2,-12.1,15.4,-4.38*,3.1,?,.,.,
CS(=O)(=O)c1ccc(C(=O)OCc2nnc(-c3ccccc3)o2)cc1[N+](=O)[O-],-6.0,85.4*,21.3*,15.3,-6.56*,20.1,+,54.5*,6.2,Beta2AR ag CP1=84.3;B2AR FAP counter=i
Cc1ccc(-c2csc3nc(C)n(-n4c(C)ccc4C)c(=O)c23)o1,7.7,7.7,49.3*,51.7*,-4*,-9.3,i,0.5,-1.4,ABHD5-PLIN5 conf=25.0*;HNF4 counter=53.8*
O=[N+]([O-])c1ccc(C=Nc2ccc(Cl)c([N+](=O)[O-])c2)s1,-1.8,26.0,-1.9,-14.1,-5.65*,0.4,+,.,.,

# Screening results (PubChem BioAssay)
